The subject of experiment [1] is Trypanosoma brucei brucei. Kind of experiment: Inhibition of Trypanosoma brucei brucei 427 P1 transporter-mediated [3H]adenosine uptake by fluid scintillation counting in presence of 100 uM adenine.
The nature of experiment [2]: Inhibition of Trypanosoma brucei brucei 427 P2 transporter-mediated [3H]adenosine uptake by fluid scintillation counting in presence of 100 uM inosine.
For experiment [3], the system named is Trypanosoma brucei rhodesiense. Nature of the experiment: Trypanocidal activity against Trypanosoma brucei rhodesiense STIB 900 […] by reporter dye assay. Type of experiment: functional, organism-based.
The next experiment has as its system Plasmodium falciparum. Nature of the experiment: Antiplasmodial activity against chloroquine and pyrimethamine-resistant Plasmodium falciparum K1 […] by reporter dye assay. The class given is functional, organism-based.
Another experiment deals with L6. Nature of the experiment: Cytotoxicity against rat L6 cells. The class given is cell-based.
Experiment [4] in a line: Cytotoxicity against HEK293T cells after 16 hrs by alamar blue staining. The class given is cell-based. The following applies: Homo sapiens, HEK-293T. The method in brief: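 HEK 293T cells were seeded at 3×10^4/well in DMEM with 10% newborn bovine serum, 2 mM L-glutamax and 1% penicillin-streptomycin, and left to adhere for 3 h at 37°C under 5% CO2. Medium with serial drug dilutions (500 to 0.24 μM in the added medium) was then given for 16 h. Resazurin followed for a further 24 h, read by fluorescence (ex 530/em 590 nm). IC50 values came from ≥3 independent experiments.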
For orientation: The colour change of resazurin is a common sign of viable cells or microbes.

Experiment [5] deals with Trypanosoma brucei brucei. Kind of experiment: Trypanostatic activity against Trypanosoma brucei brucei s427 by alamar blue fluorescent dye assay. Type of experiment: functional. As to conditions: read-out: ED50 (the source's name).
Experiment [6] deals with Trypanosoma brucei brucei. Kind of experiment: Trypanocidal activity against Trypanosoma brucei brucei s427 by alamar blue fluorescent dye assay. Type of experiment: functional. The following applies: read-out: ED50 (the source's name).
For experiment [7], the system named is Leishmania major. Kind of experiment: Leishmanistatic activity against Leishmania major promastigotes by alamar blue fluorescent dye assay. As to conditions: read-out: ED50 (the source's name). The class given is functional.
Experiment [8] concerns Leishmania major. Nature of the experiment: Leishmanicidal activity against Leishmania major promastigotes by alamar blue fluorescent dye assay. As to conditions: read-out: ED50 (the source's name). Type of experiment: functional.
Another experiment relates to Leishmania mexicana. Nature of the experiment: Antiprotozoal activity against axenic Leishmania mexicana amastigotes by alamar blue fluorescent dye assay. Type of experiment: functional, organism-based.
For experiment [9], the system named is Leishmania major. Kind of experiment: Biphasic antileishmanial activity against Leishmania major promastigotes by alamar blue fluorescent dye assay. The class given is functional, organism-based.
Experiment [10] can be described thus: Inhibition of [3H]hypoxanthine uptake at Trypanosoma brucei brucei 427 H2 transporter expressed in human erythrocytes by fluid scintillation counting. The class given is cell-based.
The subject of experiment [11] is Trypanosoma brucei brucei. Nature of the experiment: Biphasic antitrypanosomal activity against Trypanosoma brucei brucei s427 by alamar blue fluorescent dye assay. The class given is functional, organism-based.

These results are taken from ChEMBL document CHEMBL1137633, “2,N6-disubstituted adenosine analogs with antitrypanosomal and antimalarial activities” (Antimicrob Agents Chemother, 2007).

Activity calls are given as the source filed them. The calls are words filed in the database; no cut-off is given here. A value given as a limit tells only on which side of the number the result lay.

What is called Ki is a dissociation constant, usually derived from enzyme kinetics or from competition with a known ligand. For the compound `Nc1ncnc2c1ncn2[C@H]1C[C@H](O)[C@@H](CO)O1` [DEOXYADENOSINE], the inhibition entry in experiment [1] is “inactive”. For the same compound, in [2], the Ki was found to be 0.23 µM.

By IC50 is commonly meant the concentration that inhibits the measured activity by half. Lower therefore signals greater potency. On to `OC[C@H]1O[C@@H](n2cnc3c(NC4CCCC4)nc(NC4CCCC4)nc32)[C@H](O)[C@@H]1O`, for which the IC50 in experiment [3] was 0.4 µM; in the experiment on Plasmodium falciparum, greater than 10 µM; in the experiment with L6, 97.3 µM; in experiment [4], greater than 500 µM; with Leishmania mexicana, 9.01 µM. Moreover, the inhibition entry in experiment [1] is “inactive”. In addition, the Ki in experiment [2] worked out at 20 µM. The EC50 in experiment [5] worked out at 0.166 µM; in [6], 15.7 µM; in the experiment on Leishmania major [7], 0.01 µM; with Leishmania major [8] it was 9.07 µM.

On to `N=C(N)c1ccc(OCCCCCOc2ccc(C(=N)N)cc2)cc1` [PENTAMIDINE], for which the IC50 with Leishmania major [9] was determined as 3.52 µM.

Compound `c1nc2nc(NC3CCCC3)nc(NC3CCCC3)c2[nH]1` displayed a Ki in experiment [10] of 33.4 µM. Moreover, the EC50 was 0.026 µM in [5], 23.4 µM in [6], 0.015 µM in the experiment on Leishmania major [7] and 15.1 µM in the experiment with Leishmania major [8]. Also, in the experiment on Leishmania mexicana, the IC50 came to 15.2 µM.

`CCCCNc1nc(NC2CCCC2)nc2c1ncn2[C@@H]1O[C@H](CO)[C@@H](O)[C@H]1O`: the results for the IC50 (in [3]; in the experiment with Plasmodium falciparum; in [4]) were 0.64 µM, greater than 10 µM and greater than 500 µM, respectively. In addition, the inhibition result in experiment [1] was “inactive”. Further, the Ki in [2] came to 9 µM.

Consider `N=C(N)c1ccc(/N=N/Nc2ccc(C(=N)N)cc2)cc1` [DIMINAZENE], for which the IC50 in experiment [11] turned out to be 0.107 µM.
